# Starred links: 1 amine or outer side, 2 acyl side, 3 side chain; linkers in the order of their positions; H or OH if unused. Positions of bridges follow the written chain, without caps; N, C: chain ends. Non-standard residues stand in square brackets, D forms with d. Residues, ends and D or L forms follow the SMILES beside them. *: point of attachment. X2 = O=C(CN([C@@H](CS[*:3])C(=O)[*:2])[*:1])c1ccccc1; X4 = O=C([C@@H](N[*:1])[C@@H](S[*:3])c1ccccc1)[*:2]; X1 = O=C([C@@H](N[*:1])[C@H](S[*:3])c1ccccc1)[*:2]; NMeR = CN[C@@H](CCCNC(=N)N)C(=O)O; Pen = CC(C)(S)[C@H](N)C(=O)O; Pentanoyl = CCCCC(=O)*; Bz = O=C(c1ccccc1)*
# Legend:
# [1] = species on record: Canis familiaris; assay: Inhibition of platelet aggregation in canine platelet rich plasma induced by ADP; type: functional, Canis lupus familiaris
# Outline: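 Citrated canine PRP aggregation read optically by light transmittance. Peptide stock was 12 mM in 0.2 M acetic acid. Final 200 µM peptide and 10 µM ADP, pH 7.7, after 5-min preincubation with peptide.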
# [2] = molecular target: Integrin alpha-IIb/beta-3 (Homo sapiens, UniProt P05106+P08514); assay: Tested for inhibition of fibrinogen binding to purified GPIIb/IIIa isolated from human platelets and reconstituted in liposomes
# Integrin alpha-IIb/beta-3, sequence (P05106 27-788 limits assumed): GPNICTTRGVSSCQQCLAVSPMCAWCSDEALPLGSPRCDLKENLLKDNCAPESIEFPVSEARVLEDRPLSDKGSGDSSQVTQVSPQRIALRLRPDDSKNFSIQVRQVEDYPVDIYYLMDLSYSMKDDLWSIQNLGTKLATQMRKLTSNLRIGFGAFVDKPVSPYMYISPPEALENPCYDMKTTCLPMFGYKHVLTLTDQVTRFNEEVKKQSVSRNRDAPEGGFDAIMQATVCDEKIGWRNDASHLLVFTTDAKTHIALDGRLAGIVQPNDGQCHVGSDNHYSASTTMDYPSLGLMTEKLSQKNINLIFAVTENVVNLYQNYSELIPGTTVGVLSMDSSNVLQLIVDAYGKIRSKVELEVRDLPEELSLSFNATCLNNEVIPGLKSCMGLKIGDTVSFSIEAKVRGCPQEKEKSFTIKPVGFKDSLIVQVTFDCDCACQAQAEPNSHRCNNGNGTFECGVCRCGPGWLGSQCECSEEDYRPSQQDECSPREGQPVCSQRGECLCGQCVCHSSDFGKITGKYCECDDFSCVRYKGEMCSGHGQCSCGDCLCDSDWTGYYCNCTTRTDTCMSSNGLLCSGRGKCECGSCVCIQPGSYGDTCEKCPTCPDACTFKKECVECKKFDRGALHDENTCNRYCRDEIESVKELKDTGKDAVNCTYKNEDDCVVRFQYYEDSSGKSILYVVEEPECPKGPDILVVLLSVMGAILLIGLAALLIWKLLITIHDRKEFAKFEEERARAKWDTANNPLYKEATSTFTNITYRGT
# Integrin alpha-IIb/beta-3, sequence (P08514 32-887 limits assumed): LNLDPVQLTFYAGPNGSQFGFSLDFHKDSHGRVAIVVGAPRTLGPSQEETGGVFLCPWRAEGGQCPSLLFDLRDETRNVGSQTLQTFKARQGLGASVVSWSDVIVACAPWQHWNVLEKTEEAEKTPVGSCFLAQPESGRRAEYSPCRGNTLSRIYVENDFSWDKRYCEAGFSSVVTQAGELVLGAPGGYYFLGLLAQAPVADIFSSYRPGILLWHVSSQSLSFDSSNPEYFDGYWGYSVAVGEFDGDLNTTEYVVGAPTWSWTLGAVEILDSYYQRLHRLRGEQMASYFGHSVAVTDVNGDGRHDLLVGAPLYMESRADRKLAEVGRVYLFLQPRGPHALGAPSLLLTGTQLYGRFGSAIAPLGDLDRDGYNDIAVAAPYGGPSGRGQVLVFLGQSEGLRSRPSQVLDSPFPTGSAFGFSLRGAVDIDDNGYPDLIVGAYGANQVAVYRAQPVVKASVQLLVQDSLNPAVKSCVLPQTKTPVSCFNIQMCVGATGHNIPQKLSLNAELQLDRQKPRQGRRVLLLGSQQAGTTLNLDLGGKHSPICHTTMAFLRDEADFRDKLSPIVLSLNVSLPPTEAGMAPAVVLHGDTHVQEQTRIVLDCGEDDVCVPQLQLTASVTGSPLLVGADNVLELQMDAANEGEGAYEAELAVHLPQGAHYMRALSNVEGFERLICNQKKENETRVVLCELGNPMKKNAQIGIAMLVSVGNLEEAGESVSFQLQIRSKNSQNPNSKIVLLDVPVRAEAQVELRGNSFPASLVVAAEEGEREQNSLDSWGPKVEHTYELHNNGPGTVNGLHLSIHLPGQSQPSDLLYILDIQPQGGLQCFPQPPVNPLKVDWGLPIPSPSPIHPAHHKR
# Integrin alpha-IIb/beta-3, sequence (P08514 891-1039 limits assumed): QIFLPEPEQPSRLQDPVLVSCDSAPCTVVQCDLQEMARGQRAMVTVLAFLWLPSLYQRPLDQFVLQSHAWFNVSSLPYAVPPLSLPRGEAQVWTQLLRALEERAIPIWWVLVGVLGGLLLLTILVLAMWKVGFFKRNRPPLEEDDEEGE
# Outline: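 Displacement of [¹²⁵I]fibrinogen from purified human platelet GPIIb/IIIa incorporated into phospholipid vesicles. Values without statistical limits come from a single determination.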
"IC50 ([1]; Canis lupus familiaris, Plasma)",Ki [2],IC50 [1],SMILES
900 nM,–,–,"CCN1C(=O)[C@@H](NC(C)=O)CSSC(C)(C)[C@@H](C(N)=O)NC(=O)[C@H](CC(=O)O)NC(=O)CNC(=O)[C@@H]1CCCN=C(N)N (single isomer, unassigned)"
50 nM,–,–,CC(=O)N[C@H]1CSS[C@@H](c2ccccc2)[C@@H](C(N)=O)NC(=O)[C@H](CC(=O)O)NC(=O)CNC(=O)[C@H](CCCN=C(N)N)N(C)C1=O (Ac-C[NMeR]GD[X4]-NH2; disulfide 1-5)
1010 nM,820 nM,–,CN1C(=O)[C@@H]2CCCN2C(=O)c2ccccc2SSc2ccccc2NC(=O)[C@H](CC(=O)O)NC(=O)CNC(=O)[C@@H]1CCCN=C(N)N
3460 nM,143 nM,–,CN1CC(=O)N[C@@H](CCCNC(=N)N)C(=O)NCC(=O)N[C@@H](CC(=O)O)C(=O)Nc2ccccc2SSc2ccccc2C1=O
24400 nM,–,–,CC(=O)N[C@@H]1CSSC(C)(C)[C@H](C(N)=O)NC(=O)[C@@H](CC(=O)O)NC(=O)CNC(=O)[C@@H](CCCN=C(N)N)N(C)C(=O)[C@@H]2CCCN2C1=O
–,77 nM,–,"CC(=O)N[C@H]1CSSC(C)(C)[C@@H](C(N)=O)NC(=O)[C@H](CC(=O)O)NC(=O)CNC(=O)[C@H](CCCNC(=N)N)NC(=O)CN(C)C1=O (single isomer, unassigned)"
200 nM,13.7 nM,–,CN1C(=O)[C@@H](NC(=O)c2ccccc2)CSSC(C)(C)[C@@H](C(N)=O)NC(=O)[C@H](CC(=O)O)NC(=O)CNC(=O)[C@@H]1CCCN=C(N)N (Bz-C[NMeR]GD[Pen]-NH2; disulfide 1-5)
–,610 nM,–,"CC(=O)N[C@H]1CSSC(C)(C)[C@@H](C(N)=O)NC(=O)[C@H](CC(=O)O)NC(=O)CNC(=O)[C@H](CCCN=C(N)N)NC(=O)CNC1=O (single isomer, unassigned) [listing 1 of 2 here]"
170 nM,–,–,"CC(=O)N[C@H]1CSSc2ccccc2NC(=O)[C@H](CC(=O)O)NC(=O)CNC(=O)[C@H](CCCN=C(N)N)N(C)C1=O (single isomer, unassigned)"
370 nM,2.5 nM,–,"CC(=O)N[C@@H]1C(=O)N(C)[C@@H](CCCN=C(N)N)C(=O)NCC(=O)N[C@@H](CC(=O)O)C(=O)N[C@H](C(N)=O)C(C)(C)SSC1(C)C (single isomer, unassigned)"
40 nM,–,–,CC(=O)N[C@H]1CSS[C@H](c2ccccc2)[C@@H](C(=O)O)NC(=O)[C@H](CC(=O)O)NC(=O)CNC(=O)[C@H](CCCN=C(N)N)N(C)C1=O (Ac-C[NMeR]GD[X1]-OH; disulfide 1-5)
–,25300 nM,–,"CC(=O)N[C@H]1CSSC(C)(C)[C@@H](C(N)=O)NC(=O)[C@H](CC(=O)O)N(C)C(=O)CNC(=O)[C@H](CCCNC(=N)N)NC1=O (single isomer, unassigned)"
236 nM,9.5 nM,–,CN1C(=O)c2ccccc2SSCCNC(=O)[C@@H](CC(=O)O)NC(=O)CNC(=O)[C@H]1CCCNC(=N)N
7970 nM,188 nM,–,"CC(=O)N[C@@H]1C(=O)N[C@@H](CCCN=C(N)N)C(=O)NCC(=O)N[C@@H](CC(=O)O)C(=O)N[C@H](C(N)=O)CSSC1(C)C (single isomer, unassigned)"
120 nM,4.8 nM,–,CN1C(=O)[C@@H](N)CSSC(C)(C)[C@@H](C(=O)O)NC(=O)[C@H](CC(=O)O)NC(=O)CNC(=O)[C@@H]1CCCN=C(N)N (H-C[NMeR]GD[Pen]-OH; disulfide 1-5)
280 nM,35 nM,–,CN1C(=O)[C@@H](NCC(=O)c2ccccc2)CSSC(C)(C)[C@@H](C(N)=O)NC(=O)[C@H](CC(=O)O)NC(=O)CNC(=O)[C@@H]1CCCN=C(N)N (H-[X2][NMeR]GD[Pen]-NH2; disulfide 1-5)
250 nM,26 nM,–,CCCCC(=O)N[C@H]1CSSC(C)(C)[C@@H](C(N)=O)NC(=O)[C@H](CC(=O)O)NC(=O)CNC(=O)[C@H](CCCN=C(N)N)N(C)C1=O (Pentanoyl-C[NMeR]GD[Pen]-NH2; disulfide 1-5)
137000 nM,–,–,"CC(=O)N[C@H]1CSSC(C)(C)[C@@H](C(N)=O)NC(=O)[C@H](CC(=O)O)N(C)C(=O)CNC(=O)[C@H](CCCN=C(N)N)NC1=O (single isomer, unassigned)"

"IC50 ([1]; Canis lupus familiaris, Plasma)",Ki [2],IC50 [1],SMILES
23400 nM,–,–,"CC(=O)N[C@H]1CSSC(C)(C)[C@@H](C(N)=O)NC(=O)[C@H](CC(=O)O)N(C)C(=O)CNC(=O)[C@H](CCCN=C(N)N)N(C)C1=O (single isomer, unassigned)"
–,65 nM,–,"CCN1C(=O)[C@H](NC(C)=O)CSSC(C)(C)[C@H](C(N)=O)NC(=O)[C@@H](CC(=O)O)NC(=O)CNC(=O)[C@H]1CCCNC(=N)N (single isomer, unassigned)"
1200 nM,–,–,"CC(=O)N[C@H]1CSSC(C)(C)[C@@H](C(N)=O)NC(=O)[C@H](CC(=O)O)NC(=O)CNC(=O)[C@H](CCCN=C(N)N)NC(=O)CN(C)C1=O (single isomer, unassigned)"
90 nM,–,–,"CN1C(=O)c2ccccc2SSc2ccccc2NC(=O)[C@H](CC(=O)O)NC(=O)CNC(=O)[C@@H]1CCCN=C(N)N (single isomer, unassigned)"
–,4200 nM,–,CC(=O)N[C@@H](CCCN=C(N)N)C(=O)NCC(=O)N[C@@H](CC(=O)O)C(N)=O
–,> 10000 nM,–,CC(=O)N[C@H]1CSSC(C)(C)[C@@H](C(N)=O)NC(=O)[C@H](CC(=O)O)NC(=O)CNC(=O)[C@H](CCCNC(=N)N)N(C)C(=O)[C@@H]2CCCN2C1=O
9710 nM,–,–,"CC(=O)N[C@H]1CSSc2ccccc2NC(=O)[C@H](CC(=O)O)NC(=O)CNC(=O)[C@H](CCCN=C(N)N)NC1=O (single isomer, unassigned)"
600 nM,–,–,CN1C(=O)c2ccccc2SSc2ccccc2NC(=O)[C@@H](CC(=O)O)NC(=O)CNC(=O)[C@@H]1CCCN=C(N)N
11400 nM,–,–,"CC(=O)N[C@H]1CSSC(C)(C)[C@@H](C(N)=O)NC(=O)[C@H](CC(=O)O)NC(=O)CNC(=O)[C@H](CCCN=C(N)N)NC(=O)CNC1=O (single isomer, unassigned) [listing 2 of 2 here]"
–,280 nM,–,"CC(=O)N[C@H]1CSSc2ccccc2NC(=O)[C@H](CC(=O)O)NC(=O)CNC(=O)[C@H](CCCNC(=N)N)NC1=O (single isomer, unassigned)"
–,45 nM,–,CC(=O)N[C@H]1CSS[C@@H](c2ccccc2)[C@@H](C(N)=O)NC(=O)[C@H](CC(=O)O)NC(=O)CNC(=O)[C@H](CCCNC(=N)N)N(C)C1=O (Ac-C[NMeR]GD[X4]-NH2; disulfide 1-5)
16200 nM,–,–,"CC(=O)N[C@H]1CSSC[C@@H](C(N)=O)NC(=O)[C@H](CC(=O)O)NC(=O)CNC(=O)[C@H](CCCN=C(N)N)NC1=O (single isomer, unassigned)"
–,2.1 nM,–,CC(=O)N[C@H]1CSS[C@H](c2ccccc2)[C@@H](C(=O)O)NC(=O)[C@H](CC(=O)O)NC(=O)CNC(=O)[C@H](CCCNC(=N)N)N(C)C1=O (Ac-C[NMeR]GD[X1]-OH; disulfide 1-5)
–,–,4120 nM,"CC(=O)N[C@@H]1CSSC(C)(C)[C@H](C(N)=O)NC(=O)C(CC(=O)O)NC(=O)CNC(=O)C(CCCN=C(N)N)NC1=O (single isomer, unassigned; 12)"
26000 nM,–,–,CN1C(=O)c2ccccc2SSc2ccccc2NC(=O)[C@H](CC(=O)O)NC(=O)CNC(=O)[C@H]1CCCN=C(N)N
–,7040 nM,–,"CC(=O)N[C@H]1CSSC(C)(C)[C@@H](C(N)=O)NC(=O)[C@H](CC(=O)O)N(C)C(=O)CNC(=O)[C@H](CCCNC(=N)N)N(C)C1=O (single isomer, unassigned)"
8080 nM,–,–,"N=C(N)NCCC[C@@H]1NC(=O)c2ccccc2SSC[C@@H](C(N)=O)NC(=O)[C@H](CC(=O)O)NC(=O)CNC1=O (single isomer, unassigned)"
–,26 nM,–,"CC(=O)N[C@H]1CSSc2ccccc2NC(=O)[C@H](CC(=O)O)NC(=O)CNC(=O)[C@H](CCCNC(=N)N)N(C)C1=O (single isomer, unassigned)"
